p97 ATPase inh – blocks human p97 ATPase activity | inhibition, % at 8 µM | P55072 | recombinant p97 ATPase, Kinase-Glo ATP luminescence, 3 h | 220,000 compounds, 0.42% hits; in the data active means inhibition above about 15%
Target sequence (P55072 whole entry, looked up): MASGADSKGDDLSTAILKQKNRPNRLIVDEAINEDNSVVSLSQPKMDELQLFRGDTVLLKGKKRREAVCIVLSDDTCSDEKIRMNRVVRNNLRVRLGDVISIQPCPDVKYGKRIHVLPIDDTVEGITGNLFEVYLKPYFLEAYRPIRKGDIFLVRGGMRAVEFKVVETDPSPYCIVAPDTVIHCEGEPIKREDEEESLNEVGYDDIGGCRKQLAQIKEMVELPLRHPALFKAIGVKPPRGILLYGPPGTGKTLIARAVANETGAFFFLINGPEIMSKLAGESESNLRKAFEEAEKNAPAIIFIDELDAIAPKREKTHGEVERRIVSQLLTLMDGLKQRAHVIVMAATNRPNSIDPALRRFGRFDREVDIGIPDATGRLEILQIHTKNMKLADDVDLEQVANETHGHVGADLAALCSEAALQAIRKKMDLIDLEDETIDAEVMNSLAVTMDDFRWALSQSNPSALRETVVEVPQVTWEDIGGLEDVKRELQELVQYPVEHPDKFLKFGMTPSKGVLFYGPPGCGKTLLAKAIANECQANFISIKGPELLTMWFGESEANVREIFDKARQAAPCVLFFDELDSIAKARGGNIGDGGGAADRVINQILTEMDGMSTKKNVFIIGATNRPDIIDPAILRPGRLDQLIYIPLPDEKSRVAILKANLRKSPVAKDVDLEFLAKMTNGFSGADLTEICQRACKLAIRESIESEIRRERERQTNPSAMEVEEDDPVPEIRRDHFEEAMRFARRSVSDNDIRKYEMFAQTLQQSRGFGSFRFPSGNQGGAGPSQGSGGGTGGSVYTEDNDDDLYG
G6PDH CS – inhibits Leuconostoc G6PDH, flagging false hits in G6PDH-based assays; Purified L. mesenteroides G6PDH, diaphorase/resazurin coupled fluorescence, 45 min; inhibition, % at 5 µM; 200,000 compounds, 0.12% hits; in the data active means inhibition above about 50%
HKDC1 inhibitor – HKDC1 (human) hexokinase inhibition | recombinant HKDC1, G6PDH/diaphorase resazurin coupled fluorescence | 340,000 compounds, 0.16% hits | Q2TB90 | inhibition, % at 20 µM;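 active means inhibition above about 35% when tested at 20 µM, limit read from the data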
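Material – in-house recombinant HK5 (HKDC1) enzyme · Quantity – HKDC1 at 5 µg/mL · Buffer or medium – pH 8.0 Tris buffer with 10 mM MgCl2 · Reagent – glucose with 1 mM ATP · Dosing – single 20 µM dose · Times – reaction time 90 min, room temperature, protected from light · Technique – resorufin fluorescence at 613 nm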
Diaph inh CS – inhibits diaphorase or chemically oxidizes, flagging diaphorase assay artifacts. inhibition, % at 20 µM. 190,000 compounds, 0.69% hits. diaphorase resazurin-to-resorufin fluorescence, NADH, 16 min; bacterial (C. kluyveri) enzyme, not human;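 active means primary screen inhibition at 20 µM above a set limit, cut at about 50% in these data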
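Test system: diaphorase enzyme from Clostridium kluyveri; amount: diaphorase at 0.14 U/mL in enzyme working solution; detection: fluorescence of resorufin formed from resazurin, Ex 544/Em 590 nm; times: reaction incubation of 16 min at room temperature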
UBC9 SUMO inh – SUMOylation inhibition. P63279. HTRF SUMOylation assay, SAE1/SAE2 + UBC9, in vitro. inhibition, % at 35 µM. 290,000 compounds, 0.36% hits. AID 2006; in the data active means inhibition above about 50%, passing the limit was not always enough
A number is an active result; . = inactive; / = no result shown. Only some compounds are listed: those with a hit (about 0.95% of all), similar ones and a draw of the others.

SMILES	p97 ATPase inh	G6PDH CS	HKDC1 inhibitor	Diaph inh CS	UBC9 SUMO inh
S=c1nc(-c2sccc2OCc2ccc(Cl)cc2Cl)[nH][nH]1	.	.	.	53.7	.
CCCCN(CC)C(=O)CSc1nc2c(sc(=S)n2-c2ccc(OCC)cc2)c(=O)[nH]1	.	.	.	71.8	.
COc1ccc(OC)c(S(=O)(=O)Nc2ccccc2C(=O)O)c1	.	.	.	.	.
COc1ccc(NC(=O)c2ccc(-n3cnnn3)cc2)c([N+](=O)[O-])c1	/	/	.	/	.
Cc1cc(CNC(=O)c2cccc(OC3CCN(S(=O)(=O)N(C)C)CC3)c2)on1	/	/	.	/	.
O=C(/C=C/c1ccccc1)NC(=S)NNC(=O)c1cccnc1	.	.	.	81	.
CCCNC(=O)c1ccc2c(=O)n(Cc3ccco3)c(=S)[nH]c2c1	.	.	.	.	64
CCOc1cc(CNc2ccc(O)cc2)ccc1OCc1ccc(Cl)cc1Cl	.	.	.	66	.
COc1cc(C2CC(=O)N3CN(c4ccccc4C)CSC3=C2C#N)cc(OC)c1OC (centres undefined)	.	.	/	58.8	.
Oc1nc(Nc2cccc(Cl)c2)sc1/C=C1\C=Nc2ccccc21	.	.	.	.	.
Cc1cc(NC(=O)c2cc(-c3ccc(OC(C)C)cc3)nc3ccccc23)no1	/	/	.	/	.
Nc1ccccc1NC1CCCCC1	.	.	.	82.3	.
COc1ccc(Br)c(C(=O)OCC(=O)NC2CCCCCC2)c1	/	/	.	/	/
Cc1c(CCC(=O)NCCCC(=O)O)c(=O)oc2cc3oc4c(c3cc12)CCCC4	/	/	.	/	.
COc1ccc(CCNC(=O)c2ccc3c(=O)n(Cc4ccco4)c(=S)[nH]c3c2)cc1OC	.	.	.	51	.
OCc1ccnc2c(O)cccc12	.	59	.	.	.
CC(=O)Nc1cccc(NC(=O)CSc2ccc(-c3ccco3)nn2)c1	/	/	.	/	.
COc1ccc(F)cc1C(=O)C1CCCN(Cc2cccn2-c2cccnc2)C1 (centres undefined)	.	.	.	94	.
CCCCN(CC)CCNC(=O)CN(C)S(=O)(=O)c1ccc2c(c1)c(=O)n(C)c(=O)n2C	15.3	.	.	.	.
O=C(Nc1nnc(-c2ccccc2)o1)c1nc2ccccc2s1	/	/	.	/	73.9
COc1cc(/C=C(\NC(=O)c2ccccc2)C(=O)Nc2nccs2)ccc1OC(C)=O	/	/	.	/	.
Cc1nc2oc3c(NCc4ccccn4)ncnc3c2c2c1COC(C)(C)C2	.	.	.	.	.
COc1cc(C2Nc3ccc4ncccc4c3C3=C2C(=O)CCC3)cc(OC)c1O (centres undefined)	.	50	.	.	.
COc1ccc(/C=C(\C#N)C(=O)OCC(=O)NCc2ccccc2Cl)cc1	.	.	.	.	54.6
Cc1ccc(-n2c(C)nc3oc4ccccc4c(=O)c3c2=O)cc1	.	.	.	56	.
SMILES	p97 ATPase inh	G6PDH CS	HKDC1 inhibitor	Diaph inh CS	UBC9 SUMO inh
CC1=NN(c2ccc(C)cc2)C(=O)/C1=C\c1ccc(Br)s1	.	.	.	.	76.1
CC(=O)Nc1ccc(NC(=O)CSc2ccc(-c3ccco3)nn2)cc1	.	.	.	59	.
O=C1/C(=C\c2ccccc2)CN(C(=O)CCN2CCCCC2)C/C1=C/c1ccccc1	/	/	.	/	/
CCOc1ccc(S(=O)(=O)NCc2ccncc2)cc1NC(=O)c1ccccc1F	/	/	.	/	.
O=C(O)C1Nc2c(O)cccc2C2C=CCC12 (centres undefined)	23	.	.	78	97
CCn1cc(S(=O)(=O)Nc2ncccn2)cn1	/	/	.	/	.
O=c1ccc2cc3c4c(c2o1)CCCN4CCC3	.	.	.	.	.
CCn1c(=O)c2cc(C(=O)NC(C)C)sc2c2ccccc21	15	/	.	/	.
CN1c2ccccc2N(C)C1(C)c1ccccc1	.	.	.	.	.
CCOc1ccc(C2C=C(c3ccccc3)Nc3ncnn32)cc1 (centres undefined)	.	.	/	.	51.5
Cc1ccc(S(=O)(=O)N(C(=O)c2ccncc2)c2ccc(OC(=O)c3ccncc3)c3ccccc23)c(C)c1	.	.	38	.	.
Cc1ccccc1NS(=O)(=O)c1cccc2nonc12	/	/	.	/	.
FC(F)(F)c1ccccc1NC(=S)N1CCCC1	.	/	.	/	.
Oc1ccc(/C=N/Nc2cc(N3CCCC3)nc(N3CCCC3)n2)cc1	.	52	.	.	.
CSCC[C@H](NC(=O)OC(C)(C)C)C(=O)N1CCC(C(=O)NCC(=O)Nc2ccc(C)cc2)CC1	/	/	.	/	.
Cc1cc(C)n(-c2ccc(NC(=O)C3CCN(Cc4ccc(C)o4)CC3)cc2)n1	/	/	.	/	.
O=C(/C=C/c1cccs1)Nc1nc(-c2ccccc2)cs1	.	.	.	.	.
O=C1CCCC/C=C\C[C@H](CC(=O)N(CCO)Cc2ccccc2)C(=O)NCCO1	/	/	.	/	/
O=C(N/N=C/c1ccncc1)C1CC1(c1ccccc1)c1ccccc1 (centres undefined)	.	/	.	/	.
CCc1nnc(NC(=O)c2cc(-c3ccco3)nc3ccccc23)s1	.	.	.	.	67.0
Cc1cc(O)c(Oc2cc(C)cc(O)c2O)c(O)c1	.	.	.	71	.
COC(=O)c1ccccc1NC(=O)c1ccc(-c2ccc(Br)cc2)o1	.	.	.	.	.
COc1ccc(CCNC(=O)c2ccc3c(SCC(=O)O)c4c(nc3c2)CCCC4)cc1OC	.	.	.	68	.
COc1cc(C(=S)N2CCN(c3ccccc3Cl)CC2)cc(O)c1O	.	.	.	61	.
Cc1ccc2nc3c(cc(C(=O)NCc4ccco4)c(=N)n3Cc3ccco3)c(=O)n2c1	.	.	.	/	74
SMILES	p97 ATPase inh	G6PDH CS	HKDC1 inhibitor	Diaph inh CS	UBC9 SUMO inh
Oc1ccc(Cn2ccnc2)c2cccnc12	.	.	.	54	.
CCOC(=O)C1=C(C)NC(=O)CC1c1cc2c(cc1[N+](=O)[O-])OCO2 (centres undefined)	.	.	.	72	.
O=[N+]([O-])c1cc(Cl)c(O)c2ncccc12	.	58.8	.	.	59.1
O=[N+]([O-])c1cc(/C=N/n2c(-c3ccncc3)n[nH]c2=S)ccc1Cl	.	.	.	53	.
Cc1ccccc1Nc1cccc2nonc12	.	.	.	.	92
CCOC(=O)Cc1csc(NS(=O)(=O)c2cccc([N+](=O)[O-])c2)n1	/	/	.	/	.
COc1ccccc1C(=O)NCCC(=O)N1CCCC(C(F)(F)F)C1 (centres undefined)	/	/	.	/	.
COc1ccc(CCNC(=O)c2ccc3nc(-c4ccco4)c(-c4ccco4)nc3c2)cc1OC	.	.	.	66	.
O=[N+]([O-])c1cccc(N/N=C/c2cccc(O)c2O)c1	.	.	.	52.0	.
CC(Oc1cccc2ccccc12)C(=O)N/N=C/c1cccnc1 (centres undefined)	/	/	.	/	.
COc1cccc(OC)c1C(=O)NNC(=O)c1cccnc1	.	/	.	/	.
CC(=O)c1c(C)[nH]c(C2=NNC(=NC(C)(C)C)SC2)c1C	.	.	.	.	.
